This note sets out measurements from ChEMBL document CHEMBL2150917, “Lignopurines: a new family of hybrids between cyclolignans and purines. Synthesis and biological evaluation” (2012).

Molecules are shown by their SMILES. Calls of active or inactive are those of the source. The calls are words filed in the database; no cut-off is given here.

Assay [1] deals with HeLa. Briefly: Induction of cell cycle arrest in human HeLa cells assessed as accumulation at G2/M phase at 1 uM after 24 hrs by propidium iodide staining-based FACS flow cytometry. It counts as functional. Summed up: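 Mycoplasma-negative HeLa cells in DMEM with 10% heat-inactivated FCS, 2 mM L-glutamine, penicillin/streptomycin, 37 °C, 5% CO2; exposed to 1 µM for 24 h alongside untreated controls. 3–5×10^5 cells fixed overnight in 70% ethanol at 4 °C, PBS-washed, 1 h with 1 mg/mL RNase A plus 20 µg/mL propidium iodide at room temperature; flow cytometry for % G2/M; three independent experiments.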

Another assay concerns HT-29. Briefly: Growth inhibition of human HT-29 cells after 72 hrs by SRB assay. Type of assay: functional. The conditions noted are these: HT-29, 72 h. The gist of the method: (§1)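 Cells seeded at 5×10^3/well in RPMI and attached for 18 h drug-free. Samples added in DMSO/H2O 3:7 for 72 h exposure. Cells then fixed with cold TCA for 60 min at 4 °C, stained with 0.4% SRB in 1% acetic acid for 10 min, stain solubilized in Tris and read at 490 nm. GI50 from 100×[(T−T0)/(C−T0)]=50; mean of triplicates.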

A further assay relates to MDA-MB-231. Briefly: Growth inhibition of human MDA-MB-231 cells after 72 hrs by SRB assay. It counts as functional. The conditions noted are these: MDA-MB-231, 72 h. The gist of the method: as §1
(In general: The SRB assay estimates cell density from bound dye.)

The next assay has as its system A549. Briefly: Growth inhibition of human A549 cells after 72 hrs by SRB assay. The conditions noted are these: A549, 72 h. Type of assay: functional. The gist of the method:
as §1

For assay [2], the system named is HeLa. Briefly: Disruption of microtubule network in human HeLa cells at 1 uM after 24 hrs by DAPI staining-based confocal laser scanning microscopy relative to control. Type of assay: cell-based. The gist of the method:
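HeLa cells in DMEM with 10% heat-inactivated FCS, 2 mM L-glutamine, penicillin/streptomycin, 37 °C, 5% CO2, grown on poly-L-lysine coverslips; 1 µM, 24 h. Fixed in 4% paraformaldehyde in HPEM (pH 6.6), 0.5% Triton X-100 permeabilized, anti-alpha-tubulin mouse mAb (1:150), Cy2 anti-mouse IgG, DAPI nuclei; confocal imaging versus untreated cells; at least three experiments.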

By GI50 is commonly meant the concentration giving 50% growth inhibition. As to `COc1cc([C@@H]2c3cc4c(cc3C=C(C=O)[C@H]2C(=O)OCCCn2cnc3cncnc32)OCO4)cc(OC)c1OC`, the outcome with HeLa [1] and in the assay with HeLa [2] was Active. The concentration for 50% growth inhibition (GI50) was found to be 0.71 µM with HT-29, 7.7 µM in the assay with MDA-MB-231 and 0.79 µM in the assay with A549.

For `CCCNCC1=Cc2cc3c(cc2[C@@H](c2cc(OC)c(OC)c(OC)c2)[C@@H]1C(=O)OCCCCCCn1cnc2c(Cl)ncnc21)OCO3`, the figures for the GI50 in the assay with HT-29, in the assay with MDA-MB-231 and in the assay with A549 were 2.2 µM, 3.5 µM and 2.3 µM, respectively.

Turning to `COc1cc([C@@H]2c3cc4c(cc3C=C(C=O)[C@H]2C(=O)OCCCCCCn2cnc3ncnc(Cl)c32)OCO4)cc(OC)c1OC`, the result in the assay on HeLa [1] and in the assay with HeLa [2] was Active. Besides, the results for the GI50 with HT-29, with MDA-MB-231 and in the assay with A549 were 1.7 µM, 3.7 µM and 1.2 µM, respectively.

With `COc1cc([C@@H]2c3cc4c(cc3[C@@H](O[C@@H]3O[C@@H]5CO[C@@H](C)O[C@H]5[C@H](O)[C@H]3O)[C@H]3COC(=O)[C@H]23)OCO4)cc(OC)c1O` [ETOPOSIDE], the GI50 in the assay on HT-29 stood at 9.4 µM; in the assay on MDA-MB-231 it was 7.2 µM; in the assay on A549, 2.2 µM.

For the compound `COc1cc([C@@H]2c3cc4c(cc3C=C(C=O)[C@H]2C(=O)OCCCCCCn2cnc3c(Cl)ncnc32)OCO4)cc(OC)c1OC`, the result in the assay on HeLa [1] and in the assay with HeLa [2] was Active. Also, the GI50 in the assay with HT-29 stood at 0.77 µM; with MDA-MB-231 it was 3.1 µM; in the assay with A549 it was 0.4 µM.

On to `COc1cc([C@@H]2c3cc4c(cc3C=C(C=O)[C@H]2C(=O)OCc2ccc(Cn3cnc5c(Cl)ncnc53)cc2)OCO4)cc(OC)c1OC`, for which the outcome in the assay with HeLa [1] and with HeLa [2] was Active. The concentration for 50% growth inhibition (GI50) came to 0.051 µM with HT-29, 0.81 µM with MDA-MB-231 and 0.029 µM with A549.

Turning to `COc1cc(-c2c(C(=O)OCCCn3cnc4c(Cl)ncnc43)c(C=O)cc3cc4c(cc23)OCO4)cc(OC)c1OC`, the outcome in the assay with HeLa [1] and with HeLa [2] was Active. Moreover, the GI50 with HT-29 is 2.1 µM; in the assay with MDA-MB-231 it was 5 µM; in the assay on A549, 2 µM.

As for `COc1cc([C@@H]2c3cc4c(cc3[C@H](O)[C@@H](CO)[C@H]2C(=O)OCCCBr)OCO4)cc(OC)c1OC`, the GI50 worked out at 0.14 µM in the assay with HT-29, 0.16 µM in the assay on MDA-MB-231 and 0.14 µM in the assay with A549.

Turning to `CCCNc1ncnc2c1ncn2CCCCCCOC(=O)[C@@H]1C(C=O)=Cc2cc3c(cc2[C@H]1c1cc(OC)c(OC)c(OC)c1)OCO3`, the result with HeLa [1] and with HeLa [2] was Active. In addition, the GI50 in the assay with HT-29 came out at 1.2 µM; in the assay with MDA-MB-231, 5.1 µM; in the assay on A549, 1.2 µM.

As for `COc1cc([C@@H]2c3cc4c(cc3C=C(C=O)[C@H]2C(=O)OCCCBr)OCO4)cc(OC)c1OC`, the GI50 in the assay with HT-29 worked out at 0.14 µM; in the assay on MDA-MB-231 it was 0.13 µM; in the assay on A549, 0.19 µM.

As for `COc1cc([C@@H]2c3cc4c(cc3C=C(C=O)[C@H]2C(=O)OCc2ccc(CBr)cc2)OCO4)cc(OC)c1OC`, the values for the GI50 in the assay with HT-29, with MDA-MB-231 and with A549 were 0.077 µM, 0.7 µM and 0.085 µM, respectively.

`COc1cc([C@@H]2c3cc4c(cc3C=C(C=O)[C@H]2C(=O)OCCCCCCn2cnc3cncnc32)OCO4)cc(OC)c1OC`: the result in the assay on HeLa [1] and with HeLa [2] was Active. The GI50 worked out at 0.53 µM in the assay on HT-29, 2.4 µM in the assay on MDA-MB-231 and 0.31 µM in the assay on A549.

Turning to `COc1cc([C@@H]2c3cc4c(cc3C=C(C=O)[C@H]2C(=O)OCCCn2cnc3c(Cl)ncnc32)OCO4)cc(OC)c1OC`, the outcome in the assay with HeLa [1] and with HeLa [2] was Active. In addition, the concentration for 50% growth inhibition (GI50) with HT-29 is 0.91 µM; in the assay on MDA-MB-231 it was 2.4 µM; in the assay with A549, 0.75 µM.

For the compound `CCC/N=C/C1=Cc2cc3c(cc2[C@@H](c2cc(OC)c(OC)c(OC)c2)[C@@H]1C(=O)OCc1ccc(Cn2cnc4c(Cl)ncnc42)cc1)OCO3`, the GI50 in the assay with HT-29 is 0.09 µM; with MDA-MB-231, 0.74 µM; in the assay with A549, 0.059 µM.

Regarding `COc1cc([C@@H]2c3cc4c(cc3C=C(C=O)[C@H]2C(=O)OCCCCCCBr)OCO4)cc(OC)c1OC`, the GI50 in the assay with HT-29 came out at 0.74 µM; with MDA-MB-231 it was 1.8 µM; in the assay on A549, 0.66 µM.

Regarding `CCCNCC1=Cc2cc3c(cc2[C@@H](c2cc(OC)c(OC)c(OC)c2)[C@@H]1C(=O)OCc1ccc(Cn2cnc4c(Cl)ncnc42)cc1)OCO3`, the concentration for 50% growth inhibition (GI50) is 0.63 µM in the assay with HT-29, 1.3 µM in the assay with MDA-MB-231 and 0.58 µM with A549.

For `COC(=O)[C@@H]1C(C=O)=Cc2cc3c(cc2[C@H]1c1cc(OC)c(OC)c(OC)c1)OCO3` [PODOPHYLLIC ALDEHYDE], the values for the GI50 in the assay on HT-29, in the assay on MDA-MB-231 and in the assay on A549 were 0.039 µM, 0.2 µM and 0.06 µM, respectively.

In the case of `COc1cc([C@@H]2c3cc4c(cc3[C@H](O)[C@@H](CO)[C@H]2C(=O)OCCCCCCBr)OCO4)cc(OC)c1OC`, the values for the GI50 in the assay with HT-29, in the assay with MDA-MB-231 and in the assay on A549 were 0.16 µM, 0.35 µM and 0.25 µM, respectively.
